According to ChEMBL document CHEMBL2331324, “Synthesis and biological evaluation of guanidino analogues of roscovitine” (Eur J Med Chem, 2013):

Columns and labels:
[1] = molecular target: Mitogen-activated protein kinase 14 (Homo sapiens) (UniProt Q16539); experiment: Inhibition of recombinant p38 MAPKalpha (unknown origin) assessed as residual activity using [gamma-33P]ATP as substrate at 1 uM
In short: (§1)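 Kinase panel screen with each compound at 1 µM, in duplicate. Reactions were started with [γ-33P]ATP (800 cpm/pmol) at 5, 20 or 50 µM, chosen per enzyme to be at or below its ATP Km. Reactions were stopped with phosphoric acid and spotted onto P81 filters. Results are given as residual kinase activity.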

[2] = molecular target: Serine/threonine-protein kinase Sgk1 (Homo sapiens) (UniProt O00141); experiment: Inhibition of recombinant SGK1 (unknown origin) assessed as residual activity using [gamma-33P]ATP as substrate at 1 uM; in short: as §1
[3] = molecular target: Mitogen-activated protein kinase 13 (Homo sapiens) (UniProt O15264); experiment: Inhibition of recombinant p38 MAPKdelta (unknown origin) assessed as residual activity using [gamma-33P]ATP as substrate at 1 uM; in short: as §1
[4] = molecular target: Inhibitor of nuclear factor kappa-B kinase subunit beta (Homo sapiens) (UniProt O14920); experiment: Inhibition of recombinant IKKbeta (unknown origin) assessed as residual activity using [gamma-33P]ATP as substrate at 1 uM
In short: (§2)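 Recombinant kinase panel screened at 1 µM in duplicate. Reactions started with [γ-33P]ATP (800 cpm/pmol) at 5, 20 or 50 µM, chosen to sit at or below each enzyme's ATP Km. Stopped with phosphoric acid and spotted onto P81 filters. Result given as residual kinase activity.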

[5] = molecular target: Serine/threonine-protein kinase N2 (Homo sapiens) (UniProt Q16513); experiment: Inhibition of recombinant PRK2 (unknown origin) assessed as residual activity using [gamma-33P]ATP as substrate at 1 uM
In short: (§3)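 Selectivity panel run under previously published conditions. Screened at 1 μM in duplicate. Reactions started with [γ-33P]ATP (800 cpm/pmol) at 5, 20 or 50 μM, chosen to be at or below each enzyme's ATP Km. Stopped with phosphoric acid, spotted onto P81 filters. Result expressed as residual kinase activity.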

[6] = molecular target: RAC-beta serine/threonine-protein kinase (Homo sapiens) (UniProt P31751); experiment: Inhibition of recombinant PKB beta (unknown origin) assessed as residual activity using [gamma-33P]ATP as substrate at 1 uM; in short: as §3
Sequence of RAC-beta serine/threonine-protein kinase (Homo sapiens) (P31751 whole entry): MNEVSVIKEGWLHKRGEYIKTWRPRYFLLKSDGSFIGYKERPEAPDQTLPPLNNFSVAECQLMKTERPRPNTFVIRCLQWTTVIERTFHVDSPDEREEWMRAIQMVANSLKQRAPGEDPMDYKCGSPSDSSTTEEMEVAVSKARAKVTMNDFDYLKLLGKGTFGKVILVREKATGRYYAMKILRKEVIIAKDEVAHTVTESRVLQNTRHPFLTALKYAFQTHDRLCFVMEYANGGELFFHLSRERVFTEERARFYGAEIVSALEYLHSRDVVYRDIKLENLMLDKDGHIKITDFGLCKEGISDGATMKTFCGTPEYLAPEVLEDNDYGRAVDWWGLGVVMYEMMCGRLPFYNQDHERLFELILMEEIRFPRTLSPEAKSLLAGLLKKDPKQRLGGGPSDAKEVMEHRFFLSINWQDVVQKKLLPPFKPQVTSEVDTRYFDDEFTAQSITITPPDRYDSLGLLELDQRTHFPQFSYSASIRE

[7] = molecular target: Serine/threonine-protein kinase pim-3 (Homo sapiens) (UniProt Q86V86); experiment: Inhibition of recombinant PIM3 (unknown origin) assessed as residual activity using [gamma-33P]ATP as substrate at 1 uM; in short: as §3
[8] = molecular target: Calcium/calmodulin-dependent protein kinase kinase 2 (Homo sapiens) (UniProt Q96RR4); experiment: Inhibition of recombinant CAMKKbeta (unknown origin) assessed as residual activity using [gamma-33P]ATP as substrate at 1 uM; in short: as §2
[9] = molecular target: Serine/threonine-protein kinase tousled-like 1 (Homo sapiens) (UniProt Q9UKI8); experiment: Inhibition of recombinant TLK1 (unknown origin) assessed as residual activity using [gamma-33P]ATP as substrate at 1 uM; in short: as §1
[10] = molecular target: Misshapen-like kinase 1 (Homo sapiens) (UniProt Q8N4C8); experiment: Inhibition of recombinant MINK1 (unknown origin) assessed as residual activity using [gamma-33P]ATP as substrate at 1 uM; in short: as §3
Sequence of Misshapen-like kinase 1 (Homo sapiens) (Q8N4C8 whole entry, looked up): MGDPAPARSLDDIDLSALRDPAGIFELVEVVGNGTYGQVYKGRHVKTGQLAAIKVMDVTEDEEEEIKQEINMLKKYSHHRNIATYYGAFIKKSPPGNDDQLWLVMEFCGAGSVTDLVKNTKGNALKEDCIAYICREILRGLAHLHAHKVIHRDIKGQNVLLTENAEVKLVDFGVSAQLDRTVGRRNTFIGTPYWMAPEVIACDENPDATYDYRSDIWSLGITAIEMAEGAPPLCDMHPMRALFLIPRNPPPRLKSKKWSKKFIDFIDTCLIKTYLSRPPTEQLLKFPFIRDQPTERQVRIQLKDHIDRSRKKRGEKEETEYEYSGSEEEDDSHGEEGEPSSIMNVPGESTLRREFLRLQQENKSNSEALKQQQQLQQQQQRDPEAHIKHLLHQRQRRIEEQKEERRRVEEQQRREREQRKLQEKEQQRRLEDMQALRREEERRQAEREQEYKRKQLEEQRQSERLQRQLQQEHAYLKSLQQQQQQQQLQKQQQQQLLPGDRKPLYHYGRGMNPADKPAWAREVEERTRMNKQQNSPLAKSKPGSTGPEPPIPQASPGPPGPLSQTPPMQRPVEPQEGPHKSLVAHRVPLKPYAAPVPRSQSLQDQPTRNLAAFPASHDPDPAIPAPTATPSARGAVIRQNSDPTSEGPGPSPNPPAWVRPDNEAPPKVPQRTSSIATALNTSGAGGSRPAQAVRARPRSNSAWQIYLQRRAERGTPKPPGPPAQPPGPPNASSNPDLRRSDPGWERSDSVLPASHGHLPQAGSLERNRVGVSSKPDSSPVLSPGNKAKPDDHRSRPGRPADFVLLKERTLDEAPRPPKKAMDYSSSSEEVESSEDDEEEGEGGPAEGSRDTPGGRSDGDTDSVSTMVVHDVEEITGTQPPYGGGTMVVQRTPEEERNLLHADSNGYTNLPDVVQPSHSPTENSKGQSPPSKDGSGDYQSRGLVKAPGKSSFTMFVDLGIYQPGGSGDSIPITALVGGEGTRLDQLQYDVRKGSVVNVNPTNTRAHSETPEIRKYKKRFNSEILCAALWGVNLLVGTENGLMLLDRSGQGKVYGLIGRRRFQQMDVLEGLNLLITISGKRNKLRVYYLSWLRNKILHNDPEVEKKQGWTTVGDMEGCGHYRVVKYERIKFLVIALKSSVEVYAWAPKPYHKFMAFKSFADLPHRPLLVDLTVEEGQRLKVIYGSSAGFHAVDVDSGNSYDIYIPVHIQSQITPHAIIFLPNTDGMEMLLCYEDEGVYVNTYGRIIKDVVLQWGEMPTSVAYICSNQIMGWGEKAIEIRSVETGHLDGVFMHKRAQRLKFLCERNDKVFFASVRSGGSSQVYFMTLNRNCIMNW

[11] = molecular target: MAP/microtubule affinity-regulating kinase 3 (Homo sapiens) (UniProt P27448); experiment: Inhibition of recombinant MARK3 (unknown origin) assessed as residual activity using [gamma-33P]ATP as substrate at 1 uM; in short: as §3
[12] = molecular target: Mitogen-activated protein kinase 9 (Homo sapiens) (UniProt P45984); experiment: Inhibition of recombinant JNK2 (unknown origin) assessed as residual activity using [gamma-33P]ATP as substrate at 1 uM; in short: as §3
[13] = molecular target: Inhibitor of nuclear factor kappa-B kinase subunit epsilon (Homo sapiens) (UniProt Q14164); experiment: Inhibition of recombinant IKKepsilon (unknown origin) assessed as residual activity using [gamma-33P]ATP as substrate at 1 uM; in short: as §2
[14] = molecular target: Mitogen-activated protein kinase 3 (Homo sapiens) (UniProt P27361); experiment: Inhibition of recombinant ERK1 (unknown origin) assessed as residual activity using [gamma-33P]ATP as substrate at 1 uM; in short: as §2
[15] = molecular target: Ribosomal protein S6 kinase alpha-5 (Homo sapiens) (UniProt O75582); experiment: Inhibition of recombinant MSK1 (unknown origin) assessed as residual activity using [gamma-33P]ATP as substrate at 1 uM; in short: as §3
Sequence of Ribosomal protein S6 kinase alpha-5 (Homo sapiens) (O75582 whole entry, looked up): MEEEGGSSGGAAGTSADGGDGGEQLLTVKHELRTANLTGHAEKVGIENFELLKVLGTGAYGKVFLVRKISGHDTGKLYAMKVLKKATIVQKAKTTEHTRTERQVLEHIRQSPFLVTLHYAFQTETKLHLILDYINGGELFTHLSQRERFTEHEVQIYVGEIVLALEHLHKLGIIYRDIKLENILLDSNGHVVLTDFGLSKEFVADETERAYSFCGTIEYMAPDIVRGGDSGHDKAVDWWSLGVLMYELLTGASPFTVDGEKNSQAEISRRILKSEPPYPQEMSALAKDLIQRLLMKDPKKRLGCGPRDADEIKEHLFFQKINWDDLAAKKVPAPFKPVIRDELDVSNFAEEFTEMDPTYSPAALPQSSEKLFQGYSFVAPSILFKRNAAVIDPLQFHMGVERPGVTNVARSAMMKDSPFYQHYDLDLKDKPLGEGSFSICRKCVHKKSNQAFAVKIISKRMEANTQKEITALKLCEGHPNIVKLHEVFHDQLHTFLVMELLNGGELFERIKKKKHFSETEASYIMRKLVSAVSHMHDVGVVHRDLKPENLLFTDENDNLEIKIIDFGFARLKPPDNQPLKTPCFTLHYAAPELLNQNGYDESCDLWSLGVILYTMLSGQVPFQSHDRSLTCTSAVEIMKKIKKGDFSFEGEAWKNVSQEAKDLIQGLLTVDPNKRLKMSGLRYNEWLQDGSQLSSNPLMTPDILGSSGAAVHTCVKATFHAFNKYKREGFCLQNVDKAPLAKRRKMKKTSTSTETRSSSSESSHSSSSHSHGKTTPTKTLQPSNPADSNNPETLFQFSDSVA

[16] = molecular target: RAC-alpha serine/threonine-protein kinase (Homo sapiens) (UniProt P31749); experiment: Inhibition of recombinant PKB alpha (unknown origin) assessed as residual activity using [gamma-33P]ATP as substrate at 1 uM; in short: as §3
Homo sapiens = organism: Homo sapiens; experiment: Inhibition of recombinant VEGFR (unknown origin) assessed as residual activity using [gamma-33P]ATP as substrate at 1 uM; in short: as §1
[17] = molecular target: Cyclin-dependent kinase 1/cyclin B1 (Homo sapiens, UniProt P06493); experiment: Inhibition of recombinant CDK1/cyclin B (unknown origin) using histone H1 as substrate in presence of [gamma-33P]ATP; type: protein-complex assay
[18] = molecular target: Tyrosine-protein kinase ABL1 (Homo sapiens) (UniProt P00519); experiment: Inhibition of recombinant ABL (unknown origin) assessed as residual activity using [gamma-33P]ATP as substrate at 1 uM; in short: as §2
[19] = molecular target: Angiopoietin-1 receptor (Homo sapiens) (UniProt Q02763); experiment: Inhibition of recombinant TIE2 (unknown origin) assessed as residual activity using [gamma-33P]ATP as substrate at 1 uM; in short: as §1
Sequence of Angiopoietin-1 receptor (Homo sapiens) (Q02763 whole entry): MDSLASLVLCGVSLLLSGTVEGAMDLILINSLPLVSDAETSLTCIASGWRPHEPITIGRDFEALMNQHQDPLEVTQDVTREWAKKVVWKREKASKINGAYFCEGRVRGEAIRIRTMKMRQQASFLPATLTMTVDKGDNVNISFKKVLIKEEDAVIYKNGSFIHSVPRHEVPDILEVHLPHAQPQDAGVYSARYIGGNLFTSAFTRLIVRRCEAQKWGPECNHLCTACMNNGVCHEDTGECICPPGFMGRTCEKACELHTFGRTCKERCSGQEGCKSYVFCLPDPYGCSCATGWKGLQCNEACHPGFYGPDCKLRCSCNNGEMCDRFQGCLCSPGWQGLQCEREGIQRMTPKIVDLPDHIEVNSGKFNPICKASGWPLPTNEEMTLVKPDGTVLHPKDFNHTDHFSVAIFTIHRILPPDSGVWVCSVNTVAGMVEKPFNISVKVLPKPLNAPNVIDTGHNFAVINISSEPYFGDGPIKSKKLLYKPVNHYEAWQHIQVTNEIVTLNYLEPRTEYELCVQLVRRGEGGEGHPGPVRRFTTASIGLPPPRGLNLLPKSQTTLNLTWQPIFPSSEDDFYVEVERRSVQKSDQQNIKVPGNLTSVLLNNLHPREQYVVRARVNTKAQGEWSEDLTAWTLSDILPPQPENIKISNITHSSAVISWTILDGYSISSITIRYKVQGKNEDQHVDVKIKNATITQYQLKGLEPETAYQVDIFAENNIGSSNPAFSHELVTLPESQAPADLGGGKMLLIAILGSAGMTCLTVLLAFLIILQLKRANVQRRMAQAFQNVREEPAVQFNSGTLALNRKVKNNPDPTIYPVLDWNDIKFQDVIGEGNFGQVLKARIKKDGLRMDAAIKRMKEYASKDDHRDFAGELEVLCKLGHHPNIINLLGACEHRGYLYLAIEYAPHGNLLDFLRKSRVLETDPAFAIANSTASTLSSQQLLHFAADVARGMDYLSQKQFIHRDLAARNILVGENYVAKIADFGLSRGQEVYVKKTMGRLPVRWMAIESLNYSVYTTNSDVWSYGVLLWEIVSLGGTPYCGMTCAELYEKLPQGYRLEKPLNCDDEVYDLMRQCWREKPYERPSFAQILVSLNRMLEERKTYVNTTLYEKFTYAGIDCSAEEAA

[20] = molecular target: MAP kinase-activated protein kinase 5 (Homo sapiens) (UniProt Q8IW41); experiment: Inhibition of recombinant PRAK (unknown origin) assessed as residual activity using [gamma-33P]ATP as substrate at 1 uM; in short: as §3
[21] = molecular target: Mitogen-activated protein kinase 1 (Homo sapiens) (UniProt P28482); experiment: Inhibition of recombinant ERK2 (unknown origin) assessed as residual activity using [gamma-33P]ATP as substrate at 1 uM; in short: as §2
Sequence of Mitogen-activated protein kinase 1 (Homo sapiens) (P28482 whole entry): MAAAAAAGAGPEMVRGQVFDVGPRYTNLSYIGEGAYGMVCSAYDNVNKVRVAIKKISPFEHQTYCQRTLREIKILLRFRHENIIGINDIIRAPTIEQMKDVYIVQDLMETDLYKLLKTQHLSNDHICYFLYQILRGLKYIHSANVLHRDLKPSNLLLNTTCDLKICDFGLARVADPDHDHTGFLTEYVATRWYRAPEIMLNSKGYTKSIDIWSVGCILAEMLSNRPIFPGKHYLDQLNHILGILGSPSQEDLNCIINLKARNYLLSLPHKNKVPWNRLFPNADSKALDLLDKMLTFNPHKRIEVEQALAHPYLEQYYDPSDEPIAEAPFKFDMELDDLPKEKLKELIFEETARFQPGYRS

[22] = molecular target: Insulin-like growth factor 1 receptor (Homo sapiens) (UniProt P08069); experiment: Inhibition of recombinant IGF-1R (unknown origin) assessed as residual activity using [gamma-33P]ATP as substrate at 1 uM; in short: as §2
[23] = molecular target: Phosphorylase kinase (Homo sapiens) (UniProt P15735+P46020+P46019+Q93100+Q16816); experiment: Inhibition of recombinant PHK (unknown origin) assessed as residual activity using [gamma-33P]ATP as substrate at 1 uM; type: protein-complex assay; in short: as §3
[24] = molecular target: Tyrosine-protein kinase Lck (Homo sapiens) (UniProt P06239); experiment: Inhibition of recombinant LCK (unknown origin) assessed as residual activity using [gamma-33P]ATP as substrate at 1 uM; in short: as §3
[25] = molecular target: SRSF protein kinase 1 (Homo sapiens) (UniProt Q96SB4); experiment: Inhibition of recombinant SRPK1 (unknown origin) assessed as residual activity using [gamma-33P]ATP as substrate at 1 uM; in short: as §1
Sequence of SRSF protein kinase 1 (Homo sapiens) (Q96SB4 whole entry): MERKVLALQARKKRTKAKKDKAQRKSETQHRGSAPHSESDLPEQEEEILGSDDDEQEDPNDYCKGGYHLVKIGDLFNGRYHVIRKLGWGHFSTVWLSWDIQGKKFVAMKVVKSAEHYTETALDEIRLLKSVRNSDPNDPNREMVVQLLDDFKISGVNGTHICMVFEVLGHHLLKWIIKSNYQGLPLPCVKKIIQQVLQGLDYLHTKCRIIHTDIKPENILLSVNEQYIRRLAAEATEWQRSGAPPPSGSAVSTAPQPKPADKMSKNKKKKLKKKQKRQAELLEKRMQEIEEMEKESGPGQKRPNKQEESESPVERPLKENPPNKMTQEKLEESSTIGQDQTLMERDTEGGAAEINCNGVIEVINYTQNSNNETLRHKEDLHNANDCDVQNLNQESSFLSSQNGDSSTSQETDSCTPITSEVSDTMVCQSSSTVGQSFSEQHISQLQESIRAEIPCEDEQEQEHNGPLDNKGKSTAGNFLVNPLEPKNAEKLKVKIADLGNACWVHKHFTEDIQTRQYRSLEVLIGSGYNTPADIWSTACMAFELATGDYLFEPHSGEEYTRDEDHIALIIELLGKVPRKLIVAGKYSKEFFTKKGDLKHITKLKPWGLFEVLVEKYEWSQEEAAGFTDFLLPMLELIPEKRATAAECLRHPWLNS

[26] = molecular target: MAP kinase-activated protein kinase 2 (Homo sapiens) (UniProt P49137); experiment: Inhibition of recombinant MAPKAPK2 (unknown origin) assessed as residual activity using [gamma-33P]ATP as substrate at 1 uM; in short: as §3
[27] = molecular target: Ephrin type-A receptor 4 (Homo sapiens) (UniProt P54764); experiment: Inhibition of recombinant EPH-A4 (unknown origin) assessed as residual activity using [gamma-33P]ATP as substrate at 1 uM; in short: as §2

Structure (SMILES)	Activity [1] [%]	Activity [2] [%]	Activity [3] [%]	Activity [4] [%]	Activity [5] [%]	Activity [6] [%]	Activity [7] [%]	Activity [8] [%]	Activity [9] [%]	Activity [10] [%]	Activity [11] [%]	Activity [12] [%]	Activity [13] [%]	Activity [14] [%]	Activity [15] [%]	Activity [16] [%]	Activity (Homo sapiens) [%]	IC50 [17] [nM]	Activity [18] [%]	Activity [19] [%]	also measured
CC[C@@H](CO)Nc1nc(NC(=N)N)c2ncn(C(C)C)c2n1	82	51	23	76	84	103	44	13	9	75	17	73	52	28	38	107	4	900	6	40	Activity [20]: 74%; Activity [21]: 15%; Activity [22]: 5%; Activity [23]: 12%; Activity [24]: 12%; Activity [25]: 14%; Activity [26]: 48%; Activity [27]: 41%
CC[C@H](CO)Nc1nc(NC(=N)N)c2ncn(C(C)C)c2n1	87	60	37	74	85	111	64	17	9	64	24	85	66	50	46	99	6	2100	5	39	Activity [20]: 76%; Activity [21]: 32%; Activity [22]: 10%; Activity [23]: 14%; Activity [24]: 13%; Activity [25]: 22%; Activity [26]: 41%; Activity [27]: 22%
